The test system of data set [1] is MDA-MB-435. The experiment in a line: Reversal of paclitaxel resistance in multidrug resistant MDA435/LCC6 cells by MTS assay. The class given is functional, cell-based. To be noted: Homo sapiens. A digest of the protocol: (§1)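 Resistant MDA435/LCC6 cells, 4-day MTS assay of paclitaxel or vinblastine dose-response with dimers at 5 µM or monomers at 10 µM. Verapamil 5 µM as positive control, DMSO 0.05% as solvent control. IC50 from curves, triplicate, some repeated three times and averaged.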
Background: Tetrazolium assays rely on reduction of a dye to a coloured formazan, in cell work by metabolically active cells.

For data set [2], the system named is MDA-MB-435. The experiment in a line: Reversal of vinblastine resistance in multidrug resistant MDA435/LCC6 cells by MTS assay. Format: functional, cell-based. Particulars: Homo sapiens. The essentials: as §1
Data set [3] relates to MDA-MB-435. The experiment in a line: Reversal potency of vinblastine resistance in multidrug resistant MDA435/LCC6 cells by MTS assay. Particulars: Homo sapiens, in the assay text read “doxorubicin” for “vinblastine”. The class given is functional.
The test system of data set [4] is MDA-MB-435. The experiment in a line: Effect on P-gp-mediated drug efflux in multidrug resistant MDA435/LCC6 cells assessed as relative fold in intracellular DOX accumulation at 10 uM. Format: functional, Homo sapiens. A digest of the protocol:
(§2)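 Resistant MDA435/LCC6 cells grown to confluence, preincubated 30 min at 37 °C in fresh DMEM with modulator (0–20 µM), then DOX added (final 20 µM) for 2 h at 37 °C. Cells trypsinized, washed in cold PBS, lysed in 0.3 N HCl/50% ethanol, sonicated, centrifuged. Supernatant fluorescence read at ex 470/em 585 nm. Mean ± SD of three independent experiments.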

Data set [5] has as its system MDA-MB-435. The experiment in a line: Effect on P-gp-mediated drug efflux in multidrug resistant MDA435/LCC6 cells assessed as intracellular DOX accumulation at 0 to 10 uM. The class given is functional, Homo sapiens. The essentials: as §2
For data set [6], the system named is P388/ADR. Nature of the data set: Reversal of DOX resistance in P388 ADR cells by MTS assay at 5 uM. To be noted: Mus musculus. Format: functional, cell-based. The essentials: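 P388/ADR cells: 3-day MTS assay of DOX dose-response with modulator at 5 µM, or 10 µM for monomers. Verapamil 5 µM and 0.05% DMSO as controls. IC50 from curves, triplicate points, mean ± SD of three independent experiments.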

In data set [7] the test system is P388/ADR. The experiment in a line: Reversal of daunorubicin resistance in P388 ADR cells by MTS assay at 5 uM. The class given is functional, cell-based. Particulars: Mus musculus. The essentials:
(§3)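 P388/ADR cells in RPMI 1640 with 10% FBS and penicillin/streptomycin, 5000 cells/well. Serial drug concentrations were given with or without modulator (dimers 5 µM, monomers 10 µM; 0.05% DMSO control) and cells grown for 3 days at 37 °C. Read-out was MTS/PMS for 2 h, then A490. IC50 was taken from dose-response curves relative to solvent control; triplicate wells.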

The test system of data set [8] is P388/ADR. The experiment in a line: Reversal potency of DOX resistance in P388 ADR cells by MTS assay. The class given is functional, cell-based. To be noted: Mus musculus. A digest of the protocol:
(§4)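 P388/ADR cells: DOX or daunorubicin IC50 by 3-day MTS assay (A490) with modulator at 0–10 µM. Concentration dependence of IC50 used to gauge reversal potency. Typical experiment in triplicate.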

Data set [9] has as its system P388/ADR. The experiment in a line: Reversal potency of daunorubicin resistance in P388 ADR cells by MTS assay. Format: functional, cell-based. Particulars: Mus musculus. The essentials: as §4
Data set [10] concerns MDA-MB-435. Nature of the data set: Effect on P-gp-mediated drug efflux in MDA435/LCC6 cells assessed as intracellular DOX accumulation. Format: functional, cell-based. To be noted: Homo sapiens. A digest of the protocol:
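Confluent MDA435/LCC6 parent and MDR cells were preincubated with modulator in fresh DMEM for 30 min at 37 °C (range 0–20 µM; 0.05% DMSO control). DOX at 20 µM final was added for 2 h at 37 °C. Cells were trypsinised, washed three times in cold PBS, lysed in 0.3 N HCl/50% ethanol, sonicated and centrifuged. Supernatant DOX fluorescence was read (ex 470, em 585 nm); three independent experiments.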

For data set [11], the target named is T1, ATP-dependent translocase ABCB1 (Homo sapiens, UniProt P08183). The experiment in a line: Increase in ATPase activity in human P-gp membrane measured as fold over the basal level in presence of 5 mM MgATP at 100 uM. Format: functional, cell membranes. A digest of the protocol:
(§5)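 Human P-gp membrane (25 µg) incubated at 37 °C with compound (100 µM), verapamil (100 µM), both, Na3VO4 (100 µM) or 0.1% DMSO. Reaction started with 5 mM MgATP, run 40 min at 37 °C. Remaining ATP detected by luciferase luminescence after 20 min at room temperature. Activity is the luminescence drop versus vanadate-treated samples.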

Data set [12] has as its target T1, ATP-dependent translocase ABCB1. Nature of the data set: Increase in VP-induced ATPase activity in human P-gp membrane measured as fold over the basal level in presence of 5 mM MgATP at 100 uM. Format: functional, cell membranes. A digest of the protocol: as §5
For data set [13] the target is unchanged. Nature of the data set: Inhibition of VP-induced ATPase activity in human P-gp membrane in presence of verapamil. Format: functional, cell membranes. Set-up: scale not given: the % may be the effect or the level left.
In data set [14] the test system is P388/ADR. Nature of the data set: Reversal of mitoxantrone resistance in adriamycin resistant P388 cells by MTS assay. The class given is functional, cell-based. To be noted: Mus musculus. The essentials:
as §3

Data set [15] relates to MDA-MB-435. The experiment in a line: Reversal of mitoxantrone resistance in multidrug resistant LCC6 cells by MTS assay. To be noted: Homo sapiens. The class given is functional, cell-based. The essentials: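 MDA435/LCC6 MDR cells in DMEM with 10% FBS, 2000 cells/well, allowed to attach for 24 h. Anticancer drug was added in serial concentrations with or without modulator (dimers 5 µM, monomers 10 µM; 0.05% DMSO solvent control), then grown for 4 days at 37 °C, 5% CO2. MTS/PMS was added for 2 h and A490 read. Survival was taken relative to DMSO controls; IC60 for DOX, IC50 for the others; triplicate.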

Data set [16] relates to MDA-MB-435. Nature of the data set: Reversal of cisplatin resistance in multidrug resistant MDA435/LCC6 cells by MTS assay. Format: functional, cell-based. Particulars: Homo sapiens.
Data set [17] relates to MDA-MB-435. The experiment in a line: Cytotoxicity against MDA435/LCC6 cells at 5 uM. Format: functional, cell-based. To be noted: Homo sapiens.
Data set [18] deals with P388. Nature of the data set: Effect on P-gp-mediated drug efflux in P388 cells assessed as DOX accumulation after 30 mins. Particulars: Mus musculus.
For data set [19], the system named is P388/ADR. Nature of the data set: Effect on P-gp-mediated drug efflux in adriamycin drug resistant P388 cells assessed as DOX accumulation after 30 mins. To be noted: Mus musculus.
The test system of data set [20] is MDA-MB-435. Nature of the data set: Antiproliferative activity against multidrug resistant MDA435/LCC6 cells in presence of 5 uM 1,13-bis[4'-((5,7-dihydroxy)-4H-chromen-4-on-2-yl)phenyl]-1,4,7,10,13-pentaoxatridecane by ELISA. Format: functional, cell-based. To be noted: Homo sapiens. A digest of the protocol: (§6)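 Resistant breast cells seeded 2000/well, allowed 24 h attachment, then exposed to anticancer-drug concentration series with or without 5 µM modulator for 4 days. MTS/PMS read at 490 nm after 2 h. IC50 from dose-response curves relative to 0.05% DMSO controls. RF = IC50 without modulator divided by IC50 with modulator.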
(In general: ELISA stands for enzyme-linked immunosorbent assay.)

For data set [21], the system named is MDA-MB-435. The experiment in a line: Relative fold, IC50 in absence to presence of 1,13-bis[4'-((5,7-dihydroxy)-4H-chromen-4-on-2-yl)phenyl]-1,4,7,10,13-pentaoxatridecane in multidrug resistant MDA435/LCC6 cells. Format: functional, Homo sapiens. A digest of the protocol: as §6
In data set [22] the test system is P388/ADR. Nature of the data set: Antiproliferative activity against adriamycin resistant P388 cells in presence of 5 uM 1,13-bis[4'-((5,7-dihydroxy)-4H-chromen-4-on-2-yl)phenyl]-1,4,7,10,13-pentaoxatridecane by ELISA. Format: functional, cell-based. To be noted: Mus musculus. The essentials: (§7)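 P388/ADR cells seeded 5000/well in RPMI 1640 with 10% FBS, given drug concentration series with or without 5 µM modulator for 3 days. MTS/PMS added for 2 h at 37 °C, absorbance at 490 nm. IC50 from dose-response curves versus 0.05% DMSO controls. RF = IC50 without modulator / IC50 with modulator.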

Data set [23] deals with P388/ADR. Nature of the data set: Antiproliferative activity against adriamycin resistant P388 cells in presence of 5 uM verapamil by ELISA. To be noted: Mus musculus. The class given is functional, cell-based. The essentials:
as §7

In data set [24] the test system is P388. Nature of the data set: Relative fold, IC50 in absence to presence of 1,13-bis[4'-((5,7-dihydroxy)-4H-chromen-4-on-2-yl)phenyl]-1,4,7,10,13-pentaoxatridecane in multidrug resistant P388 cells. Format: functional, Mus musculus. The essentials:
as §7

The subject of data set [25] is P388. The experiment in a line: Relative fold, IC50 in absence to presence of verapamil in multidrug resistant P388 cells. Format: functional, Mus musculus. A digest of the protocol: as §7
Data set [26] deals with MDA-MB-435. Nature of the data set: Antiproliferative activity against multidrug resistant MDA435/LCC6 cells by ELISA. Format: functional, cell-based. Particulars: Homo sapiens. A digest of the protocol: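 MTS/PMS proliferation assay: cells seeded 2000/well, drugs added after 24 h attachment, growth 4 days in DMEM with 10% FBS at 37 °C, 5% CO2. MTS/PMS added for 2 h, absorbance read at 490 nm. Survival is taken relative to DMSO (0.05%) controls. IC50 is read from dose-response curves, at least triplicate, repeated twice.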

Data set [27] has as its system MDA-MB-435. Nature of the data set: Antiproliferative activity against MDA435/LCC6 cells by ELISA. Format: functional, cell-based. To be noted: Homo sapiens.
Data set [28] has as its system P388/ADR. Nature of the data set: Antiproliferative activity against adriamycin resistant P388 cells by ELISA. The class given is functional, cell-based. To be noted: Mus musculus. A digest of the protocol:
(§8)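 MTS/PMS proliferation assay: cells seeded 5000/well in RPMI 1640 with 10% FBS and penicillin/streptomycin at 37 °C, 5% CO2. Drug series added and cells grown 3 days. MTS/PMS added for 2 h at 37 °C, absorbance read at 490 nm. Survival relative to DMSO (0.05%) controls; IC50 from dose-response curves, at least triplicate.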

Data set [29] deals with P388. The experiment in a line: Antiproliferative activity against P388 cells by ELISA. The class given is functional, cell-based. To be noted: Mus musculus. A digest of the protocol:
as §8

This is an account of results in ChEMBL document CHEMBL1137344, “Flavonoid dimers as bivalent modulators for P-glycoprotein-based multidrug resistance: synthetic apigenin homodimers linked with defined-length poly(ethylene glycol) spacers increase drug retention and enhance chemosensitivity in resistant cancer cells” (J Med Chem, 2006).

What is called EC50 is the concentration giving half of the maximal effect. By IC50 is commonly meant the concentration that inhibits the measured activity by half.

Activity calls are given as the source filed them. No cut-off for these calls is given here.

T1 sequence (P08183 whole entry): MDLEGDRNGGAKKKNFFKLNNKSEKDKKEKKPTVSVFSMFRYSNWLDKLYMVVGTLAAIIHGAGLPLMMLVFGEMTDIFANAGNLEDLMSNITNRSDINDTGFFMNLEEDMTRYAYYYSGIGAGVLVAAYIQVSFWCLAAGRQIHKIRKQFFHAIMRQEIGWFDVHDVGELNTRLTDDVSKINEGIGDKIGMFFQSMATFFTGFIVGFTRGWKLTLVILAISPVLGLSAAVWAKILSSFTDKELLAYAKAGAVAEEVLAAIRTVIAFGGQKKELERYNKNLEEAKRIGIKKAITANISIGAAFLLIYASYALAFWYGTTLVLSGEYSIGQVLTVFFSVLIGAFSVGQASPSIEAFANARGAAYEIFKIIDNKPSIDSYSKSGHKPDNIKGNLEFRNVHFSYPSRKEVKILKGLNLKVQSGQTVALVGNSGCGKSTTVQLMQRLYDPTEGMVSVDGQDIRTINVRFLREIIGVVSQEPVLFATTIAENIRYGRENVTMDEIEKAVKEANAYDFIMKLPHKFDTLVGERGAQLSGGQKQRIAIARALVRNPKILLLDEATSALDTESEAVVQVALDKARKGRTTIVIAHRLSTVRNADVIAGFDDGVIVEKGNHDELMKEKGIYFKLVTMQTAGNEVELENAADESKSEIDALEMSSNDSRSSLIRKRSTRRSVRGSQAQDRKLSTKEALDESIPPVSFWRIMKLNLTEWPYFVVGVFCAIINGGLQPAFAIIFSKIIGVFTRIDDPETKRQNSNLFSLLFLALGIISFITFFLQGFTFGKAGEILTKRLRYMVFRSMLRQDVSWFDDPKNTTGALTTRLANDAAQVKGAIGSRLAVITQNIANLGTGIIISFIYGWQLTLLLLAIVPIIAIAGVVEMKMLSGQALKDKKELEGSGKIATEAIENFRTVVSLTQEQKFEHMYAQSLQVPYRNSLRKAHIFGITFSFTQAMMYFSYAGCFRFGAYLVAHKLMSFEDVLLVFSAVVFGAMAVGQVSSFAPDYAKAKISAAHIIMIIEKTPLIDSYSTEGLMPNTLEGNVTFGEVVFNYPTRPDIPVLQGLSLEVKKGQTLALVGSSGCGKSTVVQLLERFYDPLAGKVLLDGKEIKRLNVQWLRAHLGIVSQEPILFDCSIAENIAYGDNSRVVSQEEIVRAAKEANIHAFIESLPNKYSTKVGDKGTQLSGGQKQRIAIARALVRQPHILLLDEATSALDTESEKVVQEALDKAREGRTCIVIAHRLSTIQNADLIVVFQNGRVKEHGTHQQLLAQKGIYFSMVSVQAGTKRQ

With `O=c1cc(-c2ccc(OCCOCCOCCOCCOc3ccc(-c4cc(=O)c5c(O)cc(O)cc5o4)cc3)cc2)oc2cc(O)cc(O)c12`, the concentration for a half-maximal effect (EC50) with MDA-MB-435 [1] was found to be 900 nM. For the same compound, the concentration for half-maximal inhibition (IC50) worked out at 4.4 nM in the data set on MDA-MB-435 [1]; 0.36 nM in the data set on MDA-MB-435 [2]; 150 nM with P388/ADR [6]; 100 nM in the data set with P388/ADR [7]; 150 nM with P388/ADR [8]; 100 nM in the data set on P388/ADR [9]. Moreover, the Activity result was “Dose-dependent effect” in the data set with MDA-MB-435 [2]; 5.8 with MDA-MB-435 [4]; 17% in the data set on MDA-MB-435 [5]; 3.3 in data set [11]; 7.4 in [12]; 17% in [13]. The Activity entry in the data set on P388/ADR [19] was “Dose-dependent effect”. Besides, the IC60 in the data set on MDA-MB-435 [3] was found to be 730 nM. Moreover, the result in the data set on MDA-MB-435 [10], with P388/ADR [14], in the data set on MDA-MB-435 [15], in the data set with MDA-MB-435 [16], with MDA-MB-435 [17] and in the data set with P388 [18] was inactive.

Take `COc1cccc2c1C(=O)c1c(O)c3c(c(O)c1C2=O)C[C@@](O)(C(C)=O)C[C@@H]3O[C@H]1C[C@H](N)[C@H](O)[C@H](C)O1` [DAUNORUBICIN]: the 50% inhibitory concentration (IC50) came out at 129 nM in the data set on MDA-MB-435 [20]; 106 nM in the data set on P388/ADR [22]; 40 nM with P388/ADR [23]; 977 nM in the data set on MDA-MB-435 [26]; 79 nM in the data set on MDA-MB-435 [27]; 2110 nM with P388/ADR [28]. In the data set on P388 [29], this compound registered a 50% inhibitory concentration (IC50) of 25 nM. Besides, the entries for the “Ratio IC50” value in the data set on MDA-MB-435 [21], in the data set on P388 [24] and with P388 [25] were 7.6, 20 and 53, respectively.
